# In the library only some 2.6% were active in any assay of this set; here they are far more common.
# SENP8 block-1: inhibitors of human SENP8 protease | Q96LD8 | recombinant SENP8, Nedd8 substrate fluorescence | inhibition, % at 20 µM | 360,000 compounds, 0.64% hits | AID 602440; in the data active means inhibition mostly above about 40%, no sharp cut-off; inactive means mostly below about 27%
# Target sequence (Q96LD8 whole entry, looked up): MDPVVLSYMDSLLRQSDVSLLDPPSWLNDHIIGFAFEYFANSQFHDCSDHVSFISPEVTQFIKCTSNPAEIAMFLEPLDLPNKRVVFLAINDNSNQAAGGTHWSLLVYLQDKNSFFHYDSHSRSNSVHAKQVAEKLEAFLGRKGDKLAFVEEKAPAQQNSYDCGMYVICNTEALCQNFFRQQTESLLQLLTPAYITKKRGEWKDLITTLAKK
# Platelet DG rel: platelet dense granule release activity. 300,000 compounds, 0.22% hits. human platelet-rich plasma, SFLLRN dense granule ATP release, luminescence. AID 1663. inhibition, %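 (compounds screened at 7.5 µM in platelet-rich plasma)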;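 active means mean replicate score, as percent of positive control, at or above 50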
# SENP8 block-2: SENP8 protease inhibition. AID 2540. inhibition, % at 10 µM. 330,000 compounds, 1.2% hits. purified SENP8, Z-RLRGG-aminoluciferin cleavage, luminescence. Q96LD8; in the data active means inhibition above about 50%
# SENP7 inh: blocks the human protease SENP7; 330,000 compounds, 1.5% hits; inhibition, % at 5 µM; Q9BQF6; recombinant SENP7, Z-RLRGG-aminoluciferin luminescence, 40 min;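 active means inhibition above about 50% at the single test dose, limit read from the data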;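 further: plate controls were DMSO with enzyme for no effect and no enzyme buffer wells for full effect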
# Target sequence (Q9BQF6 706-1050 limits assumed): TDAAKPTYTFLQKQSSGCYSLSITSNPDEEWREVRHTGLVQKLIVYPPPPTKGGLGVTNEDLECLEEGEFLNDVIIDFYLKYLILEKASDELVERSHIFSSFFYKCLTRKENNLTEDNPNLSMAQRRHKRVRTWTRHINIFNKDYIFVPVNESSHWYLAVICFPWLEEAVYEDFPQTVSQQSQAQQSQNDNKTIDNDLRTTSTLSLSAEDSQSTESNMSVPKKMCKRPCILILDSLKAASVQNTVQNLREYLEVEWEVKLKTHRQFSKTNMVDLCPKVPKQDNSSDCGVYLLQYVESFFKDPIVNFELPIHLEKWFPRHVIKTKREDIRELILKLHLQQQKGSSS
# SENP1 inh: inhibitors of human SENP1 SUMO protease catalytic domain; AID 624204; inhibition, % at 10 µM; 360,000 compounds, 0.21% hits; recombinant SENP1 catalytic domain, CyPet-SUMO1-YPet FRET cleavage; Q9P0U3;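 active means inhibition at least 30% at 10 µM, raw YFP signal under a set limit, fluorescence ratio 0.5 to 1.5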;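 further: 0% = enzyme with DMSO and 100% = no enzyme wells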
#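 system = hSENP1 catalytic domain, recombinant | reagent = SFCypet-SUMO1-SFYpet substrate at 25 nM | doses = one dose per compound, 10 µM, 0.5% DMSO | incubation = enzyme reaction for 50 min at room temperature, dark | measured by = FRET, CFP and YFP emission | controls = no-enzyme low, enzyme-DMSO high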
# SENP6 inh: blocks the human protease SENP6; Q9GZR1; Recombinant SENP6 catalytic domain, aminoluciferin luminescence; inhibition, % at 10 µM; 330,000 compounds, 1.8% hits; AID 2599;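 active means inhibition above about 50% at the single tested dose, limit read from the data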;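 further: plate controls were DMSO wells with enzyme for no effect and DMSO wells lacking enzyme for full effect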
# Starred values were filed as active, the others as inactive; . = not tested or not shown; ! = not active in a repeat.
SMILES,SENP8 block-1,Platelet DG rel,SENP8 block-2,SENP7 inh,SENP1 inh,SENP6 inh
O=S1(=O)CC(N2CCN(Cc3ccccc3F)CC2)CN1Cc1cn(Cc2ccc(C(F)(F)F)cc2)nn1 (stereo not drawn),10.2,.,.,.,-0.1,.
Cc1cc(C)c(S(=O)(=O)/N=C2\C=C(NS(=O)(=O)c3ccccc3)C(=O)c3ccccc32)c(C)c1,73.3*,6.5,19.6,6.5,2.5,33.1
O=C(CC(Nc1ccccc1)C(=O)O)c1ccccc1 (stereo not drawn),-31.6,8.1,53.8*,10.5,-12.6,79.5*
O=C1/C(=C\c2cc(Br)cc(Br)c2O)SC(=S)N1Cc1ccccc1,40.5*,-2.7,3.6,-5.3,14.3,12.9
CSc1ccccc1-c1ccc2nccn2c1,-170.6,.,.,.,-37.6,.
O=C1C=C(O)c2cccc(O)c2C1=O,45.1*,.,30.9,13.9,3.7,66.5*
O=C(N/N=C/c1ccccc1[N+](=O)[O-])c1ccc2c(c1)OCCO2,-41.8,40.7,43.1,45.9,-1.5,71.5*
COc1cc(NCc2ccccc2)c2ncn(C(C)C)c2c1,21.9,.,4.8,5.5,0.2,2.0
CCOC(=O)c1ccc(NC2=CC(=O)C(=O)c3ccccc32)cc1,82.2*,9.4,8.5,9.4,11.5,32.0
CN1/C(=C/C=C/c2n(C)c3cc([N+](=O)[O-])c([N+](=O)[O-])cc3[n+]2C)C(C)(C)c2ccccc21,60.1*,.,.,.,-27.4,.
CCCCNS(=O)(=O)c1cccc(NC(=O)[C@@H]2O[C@H](CO)[C@@H](O)[C@H]2O)c1,7.2,.,.,.,1.1,.
O=[N+]([O-])c1ccccc1S(=O)(=O)Nc1cccc(S(=O)(=O)N2CCCC2)c1,9.8,.,1.1,11.2,0.1,-8.8
COc1ccc(S(=O)(=O)N2CCN(CC(=O)c3c(N)n(C)c(=O)n(C)c3=O)CC2)cc1OC,5.8,.,.,.,0.8,.
CC1(C(=O)N2CCCCC2)CCN1C(=O)C1(c2ccccc2)CC1 (stereo not drawn),7.1,.,.,.,-1.3,.
Cc1[nH]n(-c2ccccc2)c(=O)c1C(C[N+](=O)[O-])c1ccc(Br)cc1 (stereo not drawn),87.7*,7.2,25.4,41.3,2.8,34.9
CN(C)c1ccc(/C=C/c2nc3ccccc3s2)cc1,-241.4,64.3*,97.0*,98.8*,-22.5,98.6*
CCOc1ccc(/C=N/Nc2cc(C)nc(N3CCOCC3)n2)cc1,25.9,-32.0,-2.8,1.9,1.3,-20.5
COc1ccc(CNC(=O)O[C@]23C[C@H]4C(=O)N(c5ccccc5)C(=O)[C@H]4C[C@@]2(O)CN(S(=O)(=O)c2ccc(C)cc2)C3)cc1OC,-25.4,.,.,.,2.1,.
CC(C)c1ccc(NC(=O)CN2CCN(C(=O)C3CCCO3)CC2)cc1 (stereo not drawn),6.6,-12.5,-4.7,-1.0,-0.2,-2.4
O=C1C2C3CC4C5C3C1C5C1(SCCS1)C42 (stereo not drawn),-2.8,.,.,.,0.0,.
COC(=O)c1cc(C)nc2c1C(=O)C(=O)C=C2N1CCOCC1,111.0*,8.7,98.3*,93.2*,9.5,90.4*
CCCCCCn1c(O)c(/C=C2\C=NN=C2c2ccccc2)sc1=S,42.2*,23.2,-4.9,-1.9,-7.5,-4.7
COc1ccc(CNS(=O)(=O)c2ccc3c(c2)N(C(C)=O)CC(C)S3)cc1 (stereo not drawn),10.6,-2.2,-3.8,2.1,0.0,21.3
CC(C)Cc1nnc(NC(=O)CCC(=O)NC2CCCC2)s1,0.5,4.0,2.4,1.3,3.0,4.9
Cc1ccc(C(=O)Nc2cccc(C(=O)N3CCOCC3)c2)cc1,9.0,-0.4,-0.7,0.6,1.8,-2.2
SMILES,SENP8 block-1,Platelet DG rel,SENP8 block-2,SENP7 inh,SENP1 inh,SENP6 inh
Cn1c(=O)c(/C=C/c2ccc(F)cc2)nc2ccccc21,-446.3,-18.0,.,.,-34.6,.
CCN(CC(=O)Nc1ccccc1C(F)(F)F)C(=O)CCc1c(C)[nH]c(=O)c(C#N)c1C,-63.6,64.8*,7.6,0.6,0.2,-8.7
CC1OC(CC(=O)O)CC2=C1C(=O)c1c(O)cccc1C2=O (stereo not drawn),88.7*,.,.,.,0.1,.
CC(C)(C)c1ccc(CC(=O)N2CCC2(C)C(=O)NCc2ccc3c(c2)OCO3)cc1 (stereo not drawn),16.8,.,.,.,0.8,.
O=C1C(O)=C(O)C(=O)c2ccccc21,60.7*,.,57.6*,54.9*,3.6,79.6*
CCN(CC)c1ccc(N2C(=O)CSC2=S)cc1,54.6*,-3.1,3.4,13.8,7.1,6.7
O=[n+]1c2c(n([O-])c3ccccc31)CCCC2,-2.1,-3.4,4.3,-2.7,4.6,3.3
N#C/C(=C\c1cccc2ccccc12)c1nn(-c2ccccc2)c(N)c1C#N,.,1.0,7.6,3.3,.,-3.7
O=C(N/N=C1\CCc2ccccc21)c1ccccc1O,-12.6,5.5,58.0*,78.1*,2.1,70.6*
Cc1nc2c(=O)[nH]c3ccccc3c2o1,3.6,1.1,-1.3,-0.6,1.5,15.2
Cc1ccc(S(=O)(=O)N(CC(O)CN2CCOCC2)c2cccc([N+](=O)[O-])c2)cc1 (stereo not drawn),12.1,-11.1,4.1,2.8,2.4,1.2
COc1ccc(/C=C(\C#N)c2nc3ccccc3[nH]2)cc1O,-169.3,3.8,37.9,43.2,-71.8,56.5*
CCOC(=O)CC1C(=O)NCCN1c1nc2ccc(C)cn2c(=O)c1/C=C1\SC(=S)N(CC(C)C)C1=O (stereo not drawn),47.9*,3.9,-2.3,12.1,-14.2,-4.3
O=C(Nc1nc2ccccc2[nH]1)c1ccc([N+](=O)[O-])cc1,23.4,16.4,14.6,84.9*,-46.0,42.7
COc1cccc(N/N=C/c2cccc(Br)c2O)c1,-26.3,-9.6,26.1,-11.3,-25.8,-6.6
C=CCN=c1scc(-c2ccco2)n1/N=C/c1ccc(O)c(O)c1O,50.8*,11.2,-8.3,-5.0,4.1,-10.1
CN1C(=O)/C(=C2\SC(N3CCCCCC3)=NC2=O)c2ccccc21,13.2,2.3,-23.0,-2.5,2.2,-11.5
CCn1c(C)cc(C=C2C(=O)c3ccccc3C2=O)c1C,13.8,9.7,.,.,-23.5,.
COc1ccc(-c2cn3cccc(C)c3n2)cc1Br,-59.5,13.0,58.8*,68.3*,-0.5,-8.5
COc1nccnc1NS(=O)(=O)c1ccc(NC(=S)NC(=O)c2ccc(F)cc2)cc1,22.3,10.7,77.9*,69.3*,-0.8,85.8*
O=C(NCCc1ccccc1)c1c[nH]c2ccccc2c1=O,10.3,.,.,.,-0.4,.
O=C1Nc2ccccc2C1=Nc1cccc([N+](=O)[O-])c1,13.2,-10.0,-4.4,2.1,-2.1,-6.6
C[C@H]1CN([C@@H](C)CO)C(=O)CCCn2nncc2CO[C@@H]1CN(C)C(=O)c1ccncc1,22.2,.,.,.,-0.5,.
CCCOc1cccc(C(=O)Nc2cccc(NC(=O)c3ccco3)c2)c1,9.6,-3.1,-4.6,7.1,-4.7,0.5

# Assay outcomes from PubChem BioAssay.
